In ChEMBL document CHEMBL3124843, “Synthesis, cytostatic, antimicrobial, and anti-HCV activity of 6-substituted 7-(het)aryl-7-deazapurine ribonucleosides” (J Med Chem, 2014):
pEC50, pIC50: −log10 of the molar value. Calls of active or inactive are those of the source. How the calls were made is not given here.

Tests used:
[1] = Cytotoxicity against human HuH7 cells infected with Hepatitis C virus subtype 2a; assay type: cell-based, Huh-7
[2] = system: BJ; experiment: Cytostatic activity against human BJ cells after 72 hrs by MTT assay; assay type: ADME, cell-based
Procedure, shortened: (§1)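 IC50 is the concentration that cuts cell growth by 50%, read by quantitative metabolic MTT staining after a 3-day treatment. The resistant sublines were made by raising the concentration of the cytotoxic drug step by step. CEM-DNR-bulk (daunorubicin-selected) stably overexpresses mrp-1. K562-TAX (paclitaxel-selected) expresses only mdr-1. HCT116p53−/− carries null p53 alleles. BJ and MRC-5 are nonmalignant fibroblasts.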

[3] = system: Escherichia coli; experiment: Antibacterial activity against multi-resistant Escherichia coli C/16702 after 24 hrs; assay type: functional, organism-based
[4] = system: K562; experiment: Cytostatic activity against human K562 cells after 72 hrs by MTT assay; assay type: functional, cell-based; details: K562, 72 h; procedure, shortened: as §1
[5] = system: Pichia kudriavzevii; experiment: Antifungal activity against Candida crusei after 48 hrs; assay type: functional, organism-based
[6] = system: Staphylococcus aureus; experiment: Antibacterial activity against Staphylococcus aureus CCM 3953 after 24 hrs; assay type: functional, organism-based
[7] = system: CCRF-CEM; experiment: Cytostatic activity against human CCRF-CEM cells after 72 hrs by MTT assay; assay type: functional, cell-based; procedure, shortened: as §1
[8] = system: Hepatitis C virus; experiment: Antiviral activity against Hepatitis C virus subtype 2a infected in human HuH7 cells; assay type: functional, organism-based, Hepacivirus hominis; details: genotype 2a, Huh-7
[9] = system: Escherichia coli; experiment: Antibacterial activity against Escherichia coli CCM 3954 after 24 hrs; assay type: functional, organism-based
[10] = system: HL-60; experiment: Antiproliferative activity against human HL60 cells after 72 hrs by XTT assay; assay type: functional, cell-based; details: HL-60, 72 h
Procedure, shortened: (§2)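 Antiproliferative test on HL-60 promyelocytic leukemia and HeLa S3 cervical carcinoma cells growing in liquid suspension.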

[11] = system: Enterococcus faecalis; experiment: Antibacterial activity against Enterococcus faecalis CCM 4224 after 24 hrs; assay type: functional, organism-based
[12] = system: A549; experiment: Cytostatic activity against human A549 cells after 72 hrs by MTT assay; assay type: functional, cell-based; details: A549, 72 h; procedure, shortened: as §1
[13] = system: Staphylococcus haemolyticus; experiment: Antibacterial activity against methicillin-resistant Staphylococcus haemolyticus A/16568 after 24 hrs; assay type: functional, organism-based
[14] = Antiproliferative activity against human HeLaS3 cells after 72 hrs by XTT assay; assay type: functional, cell-based; details: HeLa S3, 72 h; procedure, shortened: as §2
[15] = system: HepG2; experiment: Antiproliferative activity against human HepG2 cells after 72 hrs by XTT assay; assay type: functional, cell-based; details: HepG2, 72 h
[16] = system: K562; experiment: Cytostatic activity against paclitaxel-resistant human K562 cells after 72 hrs by MTT assay; assay type: functional, cell-based; details: K562, 72 h; procedure, shortened: as §1
[17] = system: Staphylococcus aureus; experiment: Antibacterial activity against methicillin-resistant Staphylococcus aureus MRSA 4591 after 24 hrs; assay type: functional, organism-based
[18] = system: HCT-116; experiment: Cytostatic activity against human HCT116 cells after 72 hrs by MTT assay; assay type: functional, cell-based; details: HCT-116, 72 h; procedure, shortened: as §1
[19] = system: Candida tropicalis; experiment: Antifungal activity against Candida tropicalis after 48 hrs; assay type: functional, organism-based
[20] = system: Candida albicans; experiment: Antifungal activity against Candida albicans after 48 hrs; assay type: functional, organism-based
[21] = Cytostatic activity against human CEM-DNR-bulk cells after 72 hrs by MTT assay; assay type: functional, cell-based; procedure, shortened: as §1
[22] = system: HCT-116; experiment: Cytostatic activity against p53-deficient human HCT116 cells after 72 hrs by MTT assay; assay type: functional, cell-based; details: HCT-116, 72 h; procedure, shortened: as §1
[23] = system: MRC5; experiment: Cytostatic activity against human MRC5 cells after 72 hrs by MTT assay; assay type: ADME, cell-based; details: MRC5, 72 h; procedure, shortened: as §1
[24] = Cytotoxicity against human HuH7 cells infected with Hepatitis C virus subtype 1b; assay type: cell-based, Huh-7
[25] = system: Pseudomonas aeruginosa; experiment: Antibacterial activity against Pseudomonas aeruginosa CCM 3955 after 24 hrs; assay type: functional, organism-based
[26] = system: Pseudomonas aeruginosa; experiment: Antibacterial activity against multi-resistant Pseudomonas aeruginosa A/16575 after 24 hrs; assay type: functional, organism-based
[27] = system: Candida parapsilosis; experiment: Antifungal activity against Candida parapsilosis after 48 hrs; assay type: functional, organism-based
[28] = system: Hepatitis C virus; experiment: Antiviral activity against Hepatitis C virus subtype 1b infected in human HuH7 cells; assay type: functional, organism-based, Hepacivirus hominis; details: genotype 1b, Huh-7

CSc1ncnc2c1c(I)cn2[C@@H]1O[C@H](CO)[C@@H](O)[C@H]1O
CC50 [1]: > 44 µM | pIC50 [2]: 4.06 | Activity [3]: inactive | pIC50 [4]: 4.98 | Activity [5]: inactive | Activity [6]: inactive | pIC50 [7]: < 4.70 | pEC50 [8]: < 4.36 | Activity [9]: inactive | pIC50 [10]: 7.30 | Activity [11]: inactive | pIC50 [12]: < 4.70 | Activity [13]: inactive | pIC50 [14]: 6.60 | pIC50 [15]: < 4.70 | pIC50 [16]: 5.11 | Activity [17]: inactive | pIC50 [18]: < 4.70 | Activity [19]: inactive | Activity [20]: inactive | pIC50 [21]: < 4.70 | pIC50 [22]: < 4.70 | pIC50 [23]: < 4.00 | CC50 [24]: > 44 µM | Activity [25]: inactive | Activity [26]: inactive | Activity [27]: inactive | pEC50 [28]: 4.72

Cc1nc(N)c2c(-c3ccccc3)cn([C@@H]3O[C@H](CO)[C@@H](O)[C@H]3O)c2n1
CC50 [1]: > 44 µM | pIC50 [2]: < 4.00 | Activity [3]: inactive | pIC50 [4]: < 4.70 | Activity [5]: inactive | Activity [6]: inactive | pIC50 [7]: < 4.70 | pEC50 [8]: < 4.36 | Activity [9]: inactive | pIC50 [10]: < 4.70 | Activity [11]: inactive | pIC50 [12]: < 4.70 | Activity [13]: inactive | pIC50 [14]: < 4.70 | pIC50 [15]: < 4.70 | pIC50 [16]: < 4.70 | Activity [17]: inactive | pIC50 [18]: < 4.00 | Activity [19]: inactive | Activity [20]: inactive | pIC50 [21]: < 4.70 | pIC50 [22]: < 4.70 | pIC50 [23]: < 4.00 | CC50 [24]: > 44 µM | Activity [25]: inactive | Activity [26]: inactive | Activity [27]: inactive | pEC50 [28]: < 4.36

C#Cc1cn([C@@H]2O[C@H](CO)[C@@H](O)[C@H]2O)c2ncnc(OC)c12
CC50 [1]: > 44 µM | pIC50 [2]: 4.01 | Activity [3]: inactive | pIC50 [4]: 6.52 | Activity [5]: inactive | Activity [6]: inactive | pIC50 [7]: < 4.70 | pEC50 [8]: < 4.36 | Activity [9]: inactive | pIC50 [10]: 6.72 | Activity [11]: inactive | pIC50 [12]: 5.09 | Activity [13]: inactive | pIC50 [14]: 5.76 | pIC50 [15]: 4.90 | pIC50 [16]: 6.42 | Activity [17]: inactive | pIC50 [18]: 5.39 | Activity [19]: inactive | Activity [20]: inactive | pIC50 [21]: 5.46 | pIC50 [22]: 5.29 | pIC50 [23]: < 4.00 | CC50 [24]: > 44 µM | Activity [25]: inactive | Activity [26]: inactive | Activity [27]: inactive | pEC50 [28]: 6.74

Nc1nc2c(c(-c3ccccc3)cn2[C@@H]2O[C@H](CO)[C@@H](O)[C@H]2O)c(=O)[nH]1
CC50 [1]: > 44 µM | pIC50 [2]: < 4.00 | Activity [3]: inactive | pIC50 [4]: < 4.70 | Activity [5]: inactive | Activity [6]: inactive | pIC50 [7]: < 4.00 | pEC50 [8]: < 4.36 | Activity [9]: inactive | pIC50 [10]: < 4.70 | Activity [11]: inactive | pIC50 [12]: < 4.00 | Activity [13]: inactive | pIC50 [14]: < 4.70 | pIC50 [15]: < 4.70 | pIC50 [16]: < 4.70 | Activity [17]: inactive | pIC50 [18]: < 4.70 | Activity [19]: inactive | Activity [20]: inactive | pIC50 [21]: < 4.70 | pIC50 [22]: < 4.70 | pIC50 [23]: < 4.00 | CC50 [24]: > 44 µM | Activity [25]: inactive | Activity [26]: inactive | Activity [27]: inactive | pEC50 [28]: < 4.36

COc1nc(N)nc2c1c(-c1ccccc1)cn2[C@@H]1O[C@H](CO)[C@@H](O)[C@H]1O
CC50 [1]: > 44 µM | pIC50 [2]: < 4.00 | Activity [3]: inactive | pIC50 [4]: < 4.70 | Activity [5]: inactive | Activity [6]: inactive | pIC50 [7]: < 4.70 | pEC50 [8]: < 4.36 | Activity [9]: inactive | pIC50 [10]: < 4.70 | Activity [11]: inactive | pIC50 [12]: < 4.70 | Activity [13]: inactive | pIC50 [14]: < 4.70 | pIC50 [15]: < 4.70 | pIC50 [16]: < 4.70 | Activity [17]: inactive | pIC50 [18]: < 4.70 | Activity [19]: inactive | Activity [20]: inactive | pIC50 [21]: < 4.70 | pIC50 [22]: < 4.70 | pIC50 [23]: < 4.00 | CC50 [24]: > 44 µM | Activity [25]: inactive | Activity [26]: inactive | Activity [27]: inactive | pEC50 [28]: < 4.36

CN(C)c1ncnc2c1c(-c1ccoc1)cn2[C@@H]1O[C@H](CO)[C@@H](O)[C@H]1O
CC50 [1]: > 44 µM | pIC50 [2]: 4.00 | Activity [3]: inactive | pIC50 [4]: 5.81 | Activity [5]: inactive | Activity [6]: inactive | pIC50 [7]: 4.88 | pEC50 [8]: < 4.36 | Activity [9]: inactive | pIC50 [10]: 5.94 | Activity [11]: inactive | pIC50 [12]: < 4.70 | Activity [13]: inactive | pIC50 [14]: 5.04 | pIC50 [15]: 4.90 | pIC50 [16]: 4.83 | Activity [17]: inactive | pIC50 [18]: < 4.70 | Activity [19]: inactive | Activity [20]: inactive | pIC50 [21]: < 4.70 | pIC50 [22]: < 4.70 | pIC50 [23]: < 4.00 | CC50 [24]: > 44 µM | Activity [25]: inactive | Activity [26]: inactive | Activity [27]: inactive | pEC50 [28]: 5.10
